The list is not random: actives were taken first. Their share in the collection is about 6.8%.
HSF1 inhib: HSF1 inhibition | activity change, negative = inhibition, % at 7.5 µM (by protocol) | NIH3T3-HGL HSE-luciferase, MG132-induced, luminescence 8 h; hits give low values | 0.77% of 300,000 active;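 active = more than half of replicate wells show activity change below -50%, luminescence cut by over half; inconclusive = some wells, but at most half, below -50%; inactive = no replicate well below -50%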;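 note: luciferase reports HSF-1 transcriptional activity via heat shock element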
ALR inh: inhibitors of human sulfhydryl oxidase ALR. P55789. purified ALR, DTT oxidation, H2O2 HRP-luminol luminescence. inhibition, % (no concentration beside the values). 3.8% of 290,000 active;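 active = mean replicate inhibition above about 79%, with every replicate also reaching it, limit read from the data; inconclusive = only one of the two criteria met; inactive = mean below limit and not every replicate reaching it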
Target sequence (P55789 whole entry, looked up): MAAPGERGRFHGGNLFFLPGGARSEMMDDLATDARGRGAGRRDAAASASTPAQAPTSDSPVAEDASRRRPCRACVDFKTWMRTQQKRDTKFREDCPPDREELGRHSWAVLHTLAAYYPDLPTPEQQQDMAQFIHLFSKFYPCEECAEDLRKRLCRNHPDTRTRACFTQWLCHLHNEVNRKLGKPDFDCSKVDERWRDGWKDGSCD
HSF-1 act: increases HSF-1 driven luciferase reporter signal. 1.7% of 300,000 active. AID 504408. activation, % at 9 µM. NIH3T3-HGL HSF-1 luciferase reporter, MG132, 8 h; 100% = twice DMSO control signal;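 active = mean replicate activation of at least 50% with a set share of replicates each reaching 50%; inconclusive = only one of those two conditions met; inactive = mean below 50% and too few replicates reaching it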
PHOSPHO1 inh: PHOSPHO1 (human) inhibition; inhibition, % at 13.3 µM; Q8TCT1; recombinant PHOSPHO1, absorbance phosphatase assay; 1.1% of 290,000 active; in the data active = inhibition above about 60%
Target sequence (Q8TCT1 whole entry, looked up): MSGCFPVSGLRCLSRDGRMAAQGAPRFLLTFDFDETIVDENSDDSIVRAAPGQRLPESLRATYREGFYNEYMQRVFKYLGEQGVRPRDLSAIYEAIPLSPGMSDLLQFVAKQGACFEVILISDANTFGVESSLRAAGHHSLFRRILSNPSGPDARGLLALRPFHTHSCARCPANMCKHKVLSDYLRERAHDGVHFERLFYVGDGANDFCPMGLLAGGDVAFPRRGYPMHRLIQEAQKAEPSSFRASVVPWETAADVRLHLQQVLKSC
core dimer inh: blocks dimerization of HCV core protein | 0.33% of 300,000 active | TR-FRET GST/Flag-core106 dimerization, 1536-well | inhibition, % at 5 µM;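 active = inhibition above the mean of all tested compounds plus 3 SD, set per screening campaign, cut at about 45% in these data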
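Assay system – GST-tagged and Flag-tagged HCV core protein residues 1-106 · Quantity – core106 proteins, GST 13.5 nM and Flag 17 nM · Benchmarks – unlabelled core106 and no-GST-core106 wells · Read-out basis – percent inhibition of core106 dimerization signal · Detection – time-resolved FRET, ex 340 nm, em 617 and 671 nm · Schedule – 4 h at 22.5 °C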
AI-2 QS mod: modulates the Vibrio harveyi AI-2 quorum sensing system; Vibrio harveyi JMH597 AI-2 luminescence/OD600 ratio, 9 h; hits give low values; strain lacks LuxN and CqsS sensors; 0 = neutral-control median; activity change, % at 7.5 µM; 0.4% of 300,000 active; in the data active = activity change below about -75%, passing the limit was not always enough; inconclusive = no clear call, values can overlap the other calls;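 note: luminescence divided by OD600 gain over 9 h not by final OD600 alone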
Large screens that a line does not name were inactive.

COc1ccccc1N(C(=O)CCl)c1cn(C(C)=O)c2ccccc12	HSF1 inhib -76
COc1ccccc1NC(=S)NCc1ccco1	PHOSPHO1 inh 62
CCCCCc1ccc(-c2ccc(/C=C/C(=O)O)cc2)nc1	AI-2 QS mod -89
COc1ccc(CSc2nnc3[nH]c(=O)cc(N)n23)cc1	AI-2 QS mod -79.6
O=c1[nH][nH]c(-c2ccccc2O)c1C(C[N+](=O)[O-])c1ccccc1 (stereo unspecified)	HSF-1 act 228.2, AI-2 QS mod inconclusive
CC(=O)NS(=O)(=O)c1ccc(NC(=O)/C=C/c2cn(-c3ccccc3)nc2-c2ccccc2)cc1	ALR inh 98.1
CC(NC(=O)COc1ccc(N(C)S(=O)(=O)c2ccccc2)cc1)c1ccccc1 (stereo unspecified)	none
CCn1c(SCC(=O)NCCc2ccccc2)nnc1-c1ccco1	none
CCOc1ccc2nc(SCC(=O)Nc3cccc(S(=O)(=O)NC4=NCCCCC4)c3)[nH]c2c1	ALR inh 92
CCOc1ccc(CNCCN2CCCC2)cc1	none
O=C(OCc1cc(=O)n2c(n1)sc1ccccc12)c1ccc2c(=O)n3c(nc2c1)CCC3	none
CCOC(=O)C1=C(CS(=O)(=O)c2ccc(F)c(C)c2)NC(=O)NC1c1ccc(O)c(O)c1 (stereo unspecified)	ALR inh 98
CC(C)c1ccc(CCNC(=O)CCNS(=O)(=O)c2ccc(Br)cc2)cc1	none (no result: HSF1 inhib, HSF-1 act, PHOSPHO1 inh, core dimer inh, AI-2 QS mod)
CCOC(=O)c1ccc(-n2[nH]c(-c3ccccc3)cc2=O)cc1	HSF1 inhib -72.0
CC(NC(=O)CNC(=S)N(Cc1cccs1)C1CCCC1)c1ccccc1 (stereo unspecified)	none
O=C(Nc1sc2c(c1-c1nc3ccccc3[nH]1)CCCC2)C1CCCC1	none
COc1ccc(/C=C/C(=O)Oc2ccc(C)c(C)c2)cc1OC	none
CN1CC(=O)N(CC(=O)NCCc2ccc(F)cc2)c2ccccc2C1=O	none (no result: HSF1 inhib, HSF-1 act, AI-2 QS mod)
S=C(NCc1ccco1)Nc1ccc(Br)cc1Cl	HSF-1 act 199
CCOC(=O)CSc1nnc(NCC(=O)OC(C)C)c(=O)[nH]1	ALR inh 97
N#CC12COC3(CCCCC3C1(C#N)C#N)OC2=N (stereo unspecified)	none
CC(=O)c1sc2nsc(SCCN3CCCC3)c2c1N	none (no result: PHOSPHO1 inh)
CCC(C)Nc1nc(-c2ccc3c(c2)NC(=O)CO3)cs1 (stereo unspecified)	ALR inh 97.5
Cc1nnc(SCc2cc([N+](=O)[O-])cc3c2OCOC3)n(N)c1=O	none
COc1ccc(N2CCN(C(=O)NC34CC5CC(CC(C5)C3)C4)CC2)cc1	ALR inh 85
O=C(N/N=C/C=C/c1ccccc1[N+](=O)[O-])c1ccncc1	none
CCn1ncc([N+](=O)[O-])c1C(=O)Nc1ccc(C)c(C)c1	none
CCCCCCCCCCC(=O)NNC(=O)c1c(O)c2ccccc2n(CC)c1=O	none
ClCc1csc(-c2ccc(Cl)cc2)n1	ALR inh 98.2
Cc1ncc(CO)c2c1Oc1nc(-c3ccccc3F)nc(SCC(=O)N(C)c3ccccc3)c1C2	core dimer inh 53
COc1ccccc1N1CCN(/N=C/c2cc(OC)c(O)c(OC)c2)CC1	ALR inh 98.8
NC(=O)c1ccc(NC(=O)Nc2ccc3c(c2)OCO3)cc1	HSF-1 act 58
Nc1c(N(CCC2=CCCCC2)C(=O)Cc2ccccc2F)c(=O)[nH]c(=O)n1Cc1ccccc1	none (no result: HSF1 inhib, HSF-1 act, PHOSPHO1 inh, core dimer inh, AI-2 QS mod)
CC1CC(C)(C)NC(=S)N1CCCC(=O)N1CCN(c2ccc(F)cc2)CC1 (stereo unspecified)	ALR inh 83
CCNc1ccc(Br)cc(C(=O)/C=C/c2ccc(Cl)cc2)c1=O	none
CCN(CC(=O)NCCC1=CCCCC1)S(=O)(=O)c1ccccc1	none (no result: ALR inh)
CC(C)[C@H](NC(=O)Cc1ccccc1)C(=O)OCc1cc(=O)n2c(n1)sc1ccccc12	HSF1 inhib -72
CN1CCN(c2nc(Nc3ccc(F)cc3)nc(Nc3ccc(F)cc3)n2)CC1	ALR inh 91
O=C(NCCCN1CCOCC1)c1ccc2c(=O)n(-c3ccc(F)c(Cl)c3)c(=S)[nH]c2c1	none (no result: ALR inh)
Cc1cc(=O)n(-c2ccc(C(=O)O)cc2)[nH]1	none
Cc1ccccc1-c1nc(CN2CCC(C(=O)NCCN3CCOCC3)CC2)c(C)o1	none
Cc1cc2nc(Sc3c([N+](=O)[O-])nc(C)n3Cc3ccccc3)[nH]c2cc1C	ALR inh 97, HSF-1 act 95
Cc1cccc(N2CCN(C(=O)CCN3C(=O)C4C5C=CC(C5)C4C3=O)CC2C)c1 (stereo unspecified)	ALR inh 84
COc1ccc(-n2c(CCc3ccccc3)n[nH]c2=S)cc1	none
COc1ccc(-n2c(/C=C3\C(=O)N(C)c4ccccc43)nc3ccccc3c2=O)cc1	ALR inh 97
CC1(C)CC(N2CCN(c3ccccc3)CC2)=CC(=[N+]2CCCC2)C1	PHOSPHO1 inh 85.5
O=C(Nc1cccc(-c2cn3ccccc3n2)c1)c1ccccc1	ALR inh 95
CC1Cc2ccccc2N1Cc1nc2cc(Cl)ccc2c(=O)[nH]1 (stereo unspecified)	core dimer inh 72
O=C(N/N=C/c1c[nH]c2ccccc12)c1cc(Cl)ccc1O	none (no result: PHOSPHO1 inh)
C#CCOCCOCCOCCNc1nc(N2CCN(C(=O)C([C@@H](C)CC)n3cc(C(N)Cc4ccc(O)cc4)nn3)CC2)nc(N2CCN(C(=O)[C@H](CCC(=O)O)n3cc(C(N)CO)nn3)CC2)n1 (stereo partly specified)	none
O=C(CSc1ncccc1C(=O)O)Nc1ccc2c(c1)OCCO2	none
Cc1ccc[n+](CC(=O)Nc2ccc([N+](=O)[O-])cc2Cl)c1	HSF-1 act 66.6
COc1ccc(NCC(=O)Nc2ccc(Br)cc2F)c(OC)c1	none
CN(C)c1ccc(/C=N/NC(=O)CNC(=O)/C=C/c2ccco2)cc1	ALR inh 91
NS(=O)(=O)c1cccc(NC(=O)CNC(=O)CC23CC4CC(CC(C4)C2)C3)c1	HSF1 inhib -77
NC(=O)C1CCN(C(=O)N2c3ccccc3Sc3ccccc32)CC1	ALR inh 80
O=C(CN1CCN(S(=O)(=O)c2ccc(F)cc2)CC1)NC1CCCC1	PHOSPHO1 inh 61
Nn1c(Cc2ccc(Br)cc2)n[nH]c1=S	none
O=C(COc1cccc(C(F)(F)F)c1)Nc1cccnc1	none
CCCOc1ccc(Br)cc1CSC(=N)N	none
CC(C)n1c(NCc2cccs2)nc2ccccc21	ALR inh 98
COc1ccccc1NC(=S)NNC(=O)c1nn(C)c(C)c1Br	none
CC(=O)Nc1ccc(NC(=O)CSc2ccc(-c3ccco3)nn2)cc1	ALR inh 96
Cc1ccccc1-n1c(SCC(=O)c2cc(C)n(C)c2C)nnc1-c1cccnc1	PHOSPHO1 inh 86
O=C(O)CCc1ccc(-c2cccs2)n1NC(=O)c1ccc(Cl)cc1Cl	none
CCn1c(CNc2ccc(C)cc2)nnc1SCC(=O)NCc1ccccc1	ALR inh 85.7
COc1ccccc1N1CCN(C(=O)c2sc3nc(-c4ccc(F)cc4)cn3c2C)CC1	none
N#Cc1c(SCC(=O)Nc2cccc(F)c2)sc2c(O)cc(=O)[nH]c12	ALR inh 99
COc1cccc(NC(=O)CNC(=O)[C@@H]2Cc3ccccc3CN2C(=O)OC(C)(C)C)c1	none

High-throughput results from PubChem BioAssay.
